Published values from different studies.
Compare with care: the assays were run in different laboratories.
Target: cAMP-dependent protein kinase catalytic subunit beta (PRKACB, Homo sapiens, UniProt P22694)
Technique: competition with immobilised ligand

Structure (SMILES)	assay	setting	remaining binding
COc1ncc2cc3ccccc3nc2c1C#N	cell-free assay	5 µM	97%
C[C@@H]1CN(c2cc(-c3n[nH]c4ccc(OC5(C)CC5)cc34)ncn2)C[C@H](C)O1	cell-free assay	0.1 µM	91%
CN(CCCC(F)(F)F)c1nccc(-c2cnn3ncccc23)n1	binding	1 µM	100%
NS(=O)(=O)c1cc(NC(=O)Cc2ccccc2)ccc1Oc1cccc(Cl)c1	cell-free assay	1 µM	100%
N[C@H]1CCN(c2nccc(-c3cnn4ncccc34)n2)C1	binding	1 µM	83%
O=C(NCCCN1CCOCC1)c1ccc(Nc2nccc(-c3cc4ccccc4s3)n2)cc1	binding	1 µM	100%
CN(C)c1nccc(-c2cnc3ncccn23)n1	binding	1 µM	82%
c1cncc(-c2cccc(Nc3nccc(NC4CCCCC4)n3)c2)c1	binding	10 µM	56%
COc1cnc(Nc2cccc(S(N)(=O)=O)c2)nc1N1CCN(c2ccccc2)CC1	binding	1 µM	85%
O=C(NCC1CCOCC1)c1n[nH]cc1NC(=O)c1c(F)cccc1F	binding	1 µM	97%
COc1cc(-c2cn(C3CCc4c(F)cccc4N(CC(F)(F)F)C3=O)nn2)ccc1-n1cnc(C)c1 (centres unmarked)	cell-free assay	1 µM	95%
CN(C)c1nccc(-c2cnn3ncccc23)n1	binding	1 µM	76%
CNC(=O)Nc1ccc2c(c1)[C@@]1(CC2)OC(=O)N(CC(=O)N(Cc2ccc(F)cc2)[C@@H](C)C(F)(F)F)C1=O	cell-free assay	1 µM	100%
C[C@@H]1CCN(c2nccc(-c3cnn4ncccc34)n2)C1	binding	1 µM	72%
O=C(O)[C@@H]1[C@@H](Cn2nnc3ccccc3c2=O)CC[C@H]1C(=O)c1ccc(OCCC2CCOCC2)cc1	cell-free assay	1 µM	100%
COc1ccnn2ncc(-c3ccnc(N(C)C)n3)c12	binding	1 µM	95%
O=C(c1ccc(Nc2nccc(-c3cc4ccccc4s3)n2)cc1)N1CCC(N2CCCC2)CC1	binding	1 µM	100%
C=CC(=O)N1CCC(C(=O)NCC(=O)N2CCN(c3nc(-c4cnc(N)nc4C(F)F)nc(N4CCOCC4)n3)CC2)CC1	binding	1 µM	90%
CCCCN(CCCC)C(=O)CN1C[C@@H](c2cc(OC)c3c(c2)OCO3)[C@H](C(=O)O)[C@H]1CC(C)(C)CCC	cell-free assay	1 µM	100%
O=C(NCCCN1CCOCC1)c1ccc(Nc2ncc(Cl)c(-c3ccc(Cl)s3)n2)cc1	binding	1 µM	100%
